Measured values published in ChEMBL document CHEMBL4371053, “A novel tetrazole analogue of resveratrol is a potent anticancer agent” (Bioorg Med Chem Lett, 2019).

How the values were obtained:
Assay type in all cases: functional
[1] = system: HOP-92; assay: Growth inhibition of human HOP92 cells incubated for 48 hrs by sulforhodamine B assay; conditions: HOP-92, 48 h
Outline: (§1)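 NCI-60 five-dose study at 10⁻⁴, 10⁻⁵, 10⁻⁶, 10⁻⁷ and 10⁻⁸ M, 48 h incubation. Growth determined from sulforhodamine B optical density before and after exposure, relative to vehicle control and time-zero counts. GI₅₀ is the molar concentration giving 50% growth inhibition.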

[2] = system: UACC-257; assay: Growth inhibition of human UACC257 cells incubated for 48 hrs by sulforhodamine B assay; conditions: UACC-257, 48 h
Outline: (§2)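 NCI-60 screen: cells were exposed for 48 h to compound or vehicle, and growth was read as sulforhodamine B optical density before and after exposure. In the single-dose test at 10⁻⁵ M, percent growth was taken relative to vehicle control and time-zero cell number. In the five-dose test (10⁻⁴ to 10⁻⁸ M), GI₅₀ was the molar concentration causing 50% growth inhibition.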

[3] = system: SW-620; assay: Growth inhibition of human SW620 cells incubated for 48 hrs by sulforhodamine B assay; conditions: SW-620, 48 h
Outline: (§3)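 NCI-60 screen run per Rubinstein protocol. Sulforhodamine B optical density was read before and after 48 h exposure to compound or vehicle. The single-dose pass at 10⁻⁵ M reported percent growth relative to vehicle control and time-zero cell number. The five-dose follow-up used 10⁻⁴ to 10⁻⁸ M, giving GI₅₀ as the molar concentration causing 50% growth inhibition.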

[4] = system: BT-549; assay: Growth inhibition of human BT549 cells incubated for 48 hrs by sulforhodamine B assay; conditions: BT-549, 48 h; outline: as §2
[5] = system: HCT-15; assay: Growth inhibition of human HCT15 cells incubated for 48 hrs by sulforhodamine B assay; conditions: HCT-15, 48 h; outline: as §1
[6] = system: TK-10; assay: Growth inhibition of human TK10 cells incubated for 48 hrs by sulforhodamine B assay; conditions: TK-10, 48 h; outline: as §2
[7] = system: 786-0; assay: Growth inhibition of human 786-0 cells incubated for 48 hrs by sulforhodamine B assay; conditions: 786-0, 48 h; outline: as §1
[8] = system: OVCAR-3; assay: Growth inhibition of human OVCAR3 cells incubated for 48 hrs by sulforhodamine B assay; conditions: OVCAR-3, 48 h; outline: as §1
[9] = system: SK-MEL-5; assay: Growth inhibition of human SK-MEL-5 cells at 10 uM after 48 hrs by sulforhodamine B assay relative to control; conditions: SK-MEL-5, 48 h, values are per cent of control
Outline: (§4)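 NCI-60 single-dose screen. Cells exposed to 10⁻⁵ M or to vehicle for 48 h. Growth measured by sulforhodamine B optical density before and after exposure. Reported as percent growth relative to vehicle control and to time-zero cell number; negative values indicate cell kill.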

[10] = system: SF-268; assay: Growth inhibition of human SF268 cells incubated for 48 hrs by sulforhodamine B assay; conditions: SF-268, 48 h; outline: as §1
[11] = system: SNB-75; assay: Growth inhibition of human SNB75 cells incubated for 48 hrs by sulforhodamine B assay; conditions: SNB-75, 48 h; outline: as §3
[12] = system: MDA-MB-231; assay: Growth inhibition of human MDA-MB-231 cells incubated for 48 hrs by sulforhodamine B assay; conditions: MDA-MB-231, 48 h; outline: as §1
[13] = system: U-251; assay: Growth inhibition of human U251 cells incubated for 48 hrs by sulforhodamine B assay; conditions: U-251, 48 h; outline: as §3
[14] = system: NCI-H322M; assay: Growth inhibition of human NCI-H322M cells incubated for 48 hrs by sulforhodamine B assay; outline: as §2
[15] = system: SN12C; assay: Growth inhibition of human SN12C cells incubated for 48 hrs by sulforhodamine B assay; outline: as §2
[16] = system: SK-MEL-2; assay: Growth inhibition of human SK-MEL-2 cells incubated for 48 hrs by sulforhodamine B assay; conditions: SK-MEL-2, 48 h; outline: as §1
[17] = system: OVCAR-5; assay: Growth inhibition of human OVCAR5 cells incubated for 48 hrs by sulforhodamine B assay; conditions: OVCAR-5, 48 h; outline: as §2
[18] = system: OVCAR-8; assay: Growth inhibition of human OVCAR8 cells incubated for 48 hrs by sulforhodamine B assay; conditions: OVCAR-8, 48 h; outline: as §2
[19] = system: HT-29; assay: Growth inhibition of human HT-29 cells incubated for 48 hrs by sulforhodamine B assay; conditions: HT-29, 48 h; outline: as §1
[20] = system: CAKI-1; assay: Growth inhibition of human Caki1 cells incubated for 48 hrs by sulforhodamine B assay; conditions: CAKI-1, 48 h; outline: as §2
[21] = system: NCI-H460; assay: Growth inhibition of human NCI-H460 cells at 10 uM after 48 hrs by sulforhodamine B assay relative to control; conditions: NCI-H460, 48 h, values are per cent of control; outline: as §4
[22] = system: NCI-H522; assay: Growth inhibition of human NCI-H522 cells at 10 uM after 48 hrs by sulforhodamine B assay relative to control; conditions: NCI-H522, 48 h, values are per cent of control; outline: as §4
[23] = system: Malme-3M; assay: Growth inhibition of human MALME-3M cells incubated for 48 hrs by sulforhodamine B assay; outline: as §2
[24] = system: KM12; assay: Growth inhibition of human KM12 cells incubated for 48 hrs by sulforhodamine B assay; conditions: KM12, 48 h; outline: as §1
[25] = system: EKVX; assay: Growth inhibition of human EKVX cells incubated for 48 hrs by sulforhodamine B assay; outline: as §2
[26] = system: UACC-62; assay: Growth inhibition of human UACC62 cells incubated for 48 hrs by sulforhodamine B assay; conditions: UACC-62, 48 h; outline: as §3
[27] = system: NCI-H460; assay: Growth inhibition of human NCI-H460 cells incubated for 48 hrs by sulforhodamine B assay; conditions: NCI-H460, 48 h; outline: as §2
[28] = system: T47D; assay: Growth inhibition of human T47D cells incubated for 48 hrs by sulforhodamine B assay; outline: as §2
[29] = system: OVCAR-4; assay: Growth inhibition of human OVCAR4 cells incubated for 48 hrs by sulforhodamine B assay; conditions: OVCAR-4, 48 h; outline: as §1
[30] = system: NCI-H226; assay: Growth inhibition of human NCI-H226 cells incubated for 48 hrs by sulforhodamine B assay; conditions: NCI-H226, 48 h; outline: as §2
[31] = system: NCI-H522; assay: Growth inhibition of human NCI-H522 cells incubated for 48 hrs by sulforhodamine B assay; conditions: NCI-H522, 48 h; outline: as §1
[32] = system: SF-539; assay: Growth inhibition of human SF539 cells at 10 uM after 48 hrs by sulforhodamine B assay relative to control; conditions: SF-539, 48 h, values are per cent of control; outline: as §4
[33] = system: A498; assay: Growth inhibition of human A498 cells incubated for 48 hrs by sulforhodamine B assay; conditions: A498, 48 h; outline: as §1

Row | Compound | GI50 [1] [µM] | GI50 [3] [µM] | GI50 [5] [µM] | GI50 [7] [µM] | GI50 [8] [µM] | growth, % of control at 10 µM [9] [%] | GI50 [10] [µM] | GI50 [11] [µM] | GI50 [12] [µM] | GI50 [13] [µM] | GI50 [16] [µM] | GI50 [19] [µM] | growth, % of control at 10 µM [21] [%] | growth, % of control at 10 µM [22] [%] | GI50 [24] [µM] | GI50 [26] [µM] | GI50 [29] [µM] | GI50 [31] [µM] | further results
1 | COc1ccc(/C(=C/c2ccc3ccccc3c2)c2nnn[nH]2)cc1OC | 4.59 | 1.36 | 2.92 | 5.72 | 1.69 | 23.5 | 6.55 | 2.51 | 12.5 | 4.46 | 4.36 | 2.69 | 14.1 | -2.85 | 2.79 | 0.86 | 7.78 | 1.14 | GI50 [2]: 56.6 µM; GI50 [4]: 10.9 µM; GI50 [6]: 18.5 µM; GI50 [14]: 6.88 µM; GI50 [15]: 9.97 µM; GI50 [17]: 6.08 µM; GI50 [18]: 7.1 µM; GI50 [20]: 2.24 µM; GI50 [23]: 3.08 µM; GI50 [25]: 18.2 µM; GI50 [27]: 2.81 µM; GI50 [28]: 28.2 µM; GI50 [30]: > 100 µM
2 | COc1ccc(/C=C(/c2cc(OC)c(OC)c(OC)c2)c2nnn[nH]2)cc1O | < 0.01 | < 0.01 | < 0.01 | < 0.01 | < 0.01 | -54 | < 0.01 | < 0.01 | < 0.01 | < 0.01 | < 0.01 | 2.2 | 2.67 | -6.32 | < 0.01 | < 0.01 | < 0.01 | < 0.01 | growth, % of control at 10 µM [32]: -1.97%; GI50 [33]: < 0.01 µM
